Data taken from ChEMBL document CHEMBL4680335, “Synthesis, anticancer and antimicrobial evaluation of new benzofuran based derivatives: PI3K inhibition, quorum sensing and molecular modeling study” (Bioorg Med Chem, 2021).
In brackets after ≈: the same amount, converted by molar mass.

Tested on: HepG2
Test: Antiproliferative activity against human HepG2 cells assessed as reduction in cell growth
Assay type: functional, cell-based
Conditions: not given

Row | Compound | IC50
1 | O=CC(/N=N/c1ccc(Cl)cc1)=C(\O)c1cc2ccccc2o1 | 37.3 µM

Tested on: MCF7
Test: Antiproliferative activity against human MCF7 cells assessed as reduction in cell growth
Assay type: functional, cell-based
Conditions: not given

Row | Compound | IC50
2 | CCOC(=O)Cc1csc(N/N=C(\C)c2cc3ccccc3o2)n1 | 6.55 µM

Tested on: HeLa
Test: Antiproliferative activity against human HeLa cells assessed as reduction in cell growth
Assay type: functional, cell-based
Conditions: not given

Row | Compound | IC50
3 | CCOC(=O)Cc1csc(N/N=C(\C)c2cc3ccccc3o2)n1 | 9.26 µM
4 | O=CC(/N=N/c1ccc(Cl)cc1)=C(\O)c1cc2ccccc2o1 | 38.2 µM

Tested on: PC-3
Test: Antiproliferative activity against human PC3 cells assessed as reduction in cell growth
Assay type: functional, cell-based
Conditions: not given

Row | Compound | IC50
5 | CCOC(=O)Cc1csc(N/N=C(\C)c2cc3ccccc3o2)n1 | 13.1 µM
6 | O=CC(/N=N/c1ccc(Cl)cc1)=C(\O)c1cc2ccccc2o1 | 51.8 µM

Tested on: WI-38
Test: Cytotoxicity against human WI38 cells by MTT assay
Assay type: cell-based
Conditions: not given

Row | Compound | IC50
7 | CCOC(=O)Cc1csc(N/N=C(\C)c2cc3ccccc3o2)n1 | 36.8 µM

Molecular target: Phosphatidylinositol 4,5-bisphosphate 3-kinase catalytic subunit alpha isoform (Homo sapiens, UniProt P42336)
Test: Inhibition of human PI3Kalpha by ELISA
Conditions: not given
In short: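 Human PI3Kα activity measured by ELISA in wells coated with a PI3K-specific antibody. Standard or test compound was added at room temperature and absorbance read. A log–log standard curve related absorbance to standard concentration. Percent inhibition was calculated against control, and IC50 was obtained from concentration/inhibition curves.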

Phosphatidylinositol 4,5-bisphosphate 3-kinase catalytic subunit alpha isoform, sequence (P42336 whole entry, canonical isoform): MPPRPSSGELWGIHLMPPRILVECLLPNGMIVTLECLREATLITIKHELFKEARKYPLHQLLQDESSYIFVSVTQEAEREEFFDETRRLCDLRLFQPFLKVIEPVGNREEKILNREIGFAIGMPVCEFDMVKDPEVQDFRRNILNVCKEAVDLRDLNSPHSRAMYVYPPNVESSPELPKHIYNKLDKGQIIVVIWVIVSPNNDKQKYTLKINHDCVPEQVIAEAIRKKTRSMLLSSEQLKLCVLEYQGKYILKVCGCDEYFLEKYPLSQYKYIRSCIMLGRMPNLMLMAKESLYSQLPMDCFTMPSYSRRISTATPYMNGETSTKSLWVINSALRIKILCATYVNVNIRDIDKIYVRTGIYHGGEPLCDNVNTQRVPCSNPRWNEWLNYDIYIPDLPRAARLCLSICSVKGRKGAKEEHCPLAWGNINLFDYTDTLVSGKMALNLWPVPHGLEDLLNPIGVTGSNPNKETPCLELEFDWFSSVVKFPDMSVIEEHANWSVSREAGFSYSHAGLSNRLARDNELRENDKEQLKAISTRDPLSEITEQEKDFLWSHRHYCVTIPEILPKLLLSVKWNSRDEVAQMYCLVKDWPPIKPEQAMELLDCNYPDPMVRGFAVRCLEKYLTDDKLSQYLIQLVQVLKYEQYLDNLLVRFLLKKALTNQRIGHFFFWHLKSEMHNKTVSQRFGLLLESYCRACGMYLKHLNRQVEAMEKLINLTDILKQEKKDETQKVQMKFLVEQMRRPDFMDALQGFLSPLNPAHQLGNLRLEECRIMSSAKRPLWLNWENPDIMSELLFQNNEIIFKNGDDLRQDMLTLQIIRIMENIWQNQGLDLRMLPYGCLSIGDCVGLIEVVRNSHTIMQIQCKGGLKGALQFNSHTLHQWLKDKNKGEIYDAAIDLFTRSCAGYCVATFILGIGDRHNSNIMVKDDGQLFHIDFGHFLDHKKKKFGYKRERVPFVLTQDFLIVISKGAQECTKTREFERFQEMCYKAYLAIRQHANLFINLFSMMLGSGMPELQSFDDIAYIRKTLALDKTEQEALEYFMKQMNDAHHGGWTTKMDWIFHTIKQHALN

Row | Compound | IC50
8 | CCOC(=O)Cc1csc(N/N=C(\C)c2cc3ccccc3o2)n1 | 7.8 µM

Tested on: MCF7
Test: Induction of cell cycle arrest in human MCF7 cells assessed as accumulation at G0-G1 phase at […] incubated for 24 hrs by propidium iodide staining based flow cytometry analysis (reference value: 53.89 %)
Assay type: functional
Design: dose or concentration left out as unconfirmed
Conditions: not given

Row | Compound | Activity
9 | CCOC(=O)Cc1csc(N/N=C(\C)c2cc3ccccc3o2)n1 | 43.95%

Tested on: MCF7
Test: Induction of cell cycle arrest in human MCF7 cells assessed as accumulation at S phase at […] incubated for 24 hrs by propidium iodide staining based flow cytometry analysis (reference value: 36.26 %)
Assay type: functional
Design: dose or concentration left out as unconfirmed
Conditions: not given

Row | Compound | Activity
10 | CCOC(=O)Cc1csc(N/N=C(\C)c2cc3ccccc3o2)n1 | 33.71%

Tested on: MCF7
Test: Induction of cell cycle arrest in human MCF7 cells assessed as accumulation at G2/M phase at […] incubated for 24 hrs by propidium iodide staining based flow cytometry analysis (reference value: 9.85 %)
Assay type: functional
Design: dose or concentration left out as unconfirmed
Conditions: not given

Row | Compound | Activity
11 | CCOC(=O)Cc1csc(N/N=C(\C)c2cc3ccccc3o2)n1 | 22.34%

Tested on: MCF7
Test: Induction of apoptosis in human MCF7 cells assessed as accumulation at preG1 phase at […] incubated for 24 hrs by propidium iodide staining based flow cytometry analysis (reference value: 1.78 %)
Assay type: functional
Design: dose or concentration left out as unconfirmed
Conditions: not given

Row | Compound | Activity
12 | CCOC(=O)Cc1csc(N/N=C(\C)c2cc3ccccc3o2)n1 | 17.66%

Tested on: MCF7
Test: Induction of apoptosis in human MCF7 cells assessed as early apoptotic cells at […] incubated for 24 hrs by Annexin V-FITC and propidium iodide staining based flow cytometry analysis (reference value: 0.42 %)
Assay type: functional
Design: dose or concentration left out as unconfirmed
Conditions: not given

Row | Compound | Activity
13 | CCOC(=O)Cc1csc(N/N=C(\C)c2cc3ccccc3o2)n1 | 3.27%

Tested on: MCF7
Test: Induction of apoptosis in human MCF7 cells assessed as late apoptotic cells at […] incubated for 24 hrs by Annexin V-FITC and propidium iodide staining based flow cytometry analysis (reference value: 0.15 %)
Assay type: functional
Design: dose or concentration left out as unconfirmed
Conditions: not given

Row | Compound | Activity
14 | CCOC(=O)Cc1csc(N/N=C(\C)c2cc3ccccc3o2)n1 | 8.1%

Tested on: MCF7
Test: Induction of apoptosis in human MCF7 cells assessed as necrotic cells at […] incubated for 24 hrs by Annexin V-FITC and propidium iodide staining based flow cytometry analysis (reference value: 1.21 %)
Assay type: functional
Design: dose or concentration left out as unconfirmed
Conditions: not given

Row | Compound | Activity
15 | CCOC(=O)Cc1csc(N/N=C(\C)c2cc3ccccc3o2)n1 | 6.29%

Tested on: Staphylococcus aureus
Test: Antibacterial activity against Staphylococcus aureus ATCC 29213 assessed as diameter of zone inhibition at 5 mg/ml incubated for 24 hrs by agar plate diffusion method
Assay type: functional
Conditions: read-out: DIZ
In short: (§1)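 Cup (well) agar diffusion in Mueller Hinton agar. Overnight MH broth culture diluted to 0.5 McFarland; 20 μL mixed into MH agar at 50 °C, poured into 9-cm plates. Wells cut with a cork borer and filled with 100 μL compound in DMSO (final 5 mg/mL). DMSO as negative control, ampicillin/clavulanic acid as reference. 37 °C, 24 h; inhibition zone diameter in mm.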

Row | Compound | zone of inhibition at 5000 µg/mL
16 | O=CC(/N=N/c1ccc(Cl)cc1)=C(\O)c1cc2ccccc2o1 | 9 mm
17 | CC1(C)S[C@@H]2[C@H](NC(=O)[C@H](N)c3ccccc3)C(=O)N2[C@H]1C(=O)O [AMPICILLIN] | 6 mm

Tested on: Bacillus cereus
Test: Antibacterial activity against Bacillus cereus UW85 assessed as diameter of zone inhibition at 5 mg/ml incubated for 24 hrs by agar plate diffusion method
Assay type: functional
Conditions: read-out: DIZ
In short: as §1

Row | Compound | zone of inhibition at 5000 µg/mL
18 | O=CC(/N=N/c1ccc(Cl)cc1)=C(\O)c1cc2ccccc2o1 | 6 mm
19 | CC1(C)S[C@@H]2[C@H](NC(=O)[C@H](N)c3ccccc3)C(=O)N2[C@H]1C(=O)O [AMPICILLIN] | 10 mm

Tested on: Escherichia coli
Test: Antibacterial activity against Escherichia coli ATCC 12435 assessed as diameter of zone inhibition at 5 mg/ml incubated for 24 hrs by agar plate diffusion method
Assay type: functional
Conditions: read-out: DIZ
In short: as §1

Row | Compound | zone of inhibition at 5000 µg/mL
20 | CC1(C)S[C@@H]2[C@H](NC(=O)[C@H](N)c3ccccc3)C(=O)N2[C@H]1C(=O)O [AMPICILLIN] | 10 mm

Tested on: Candida albicans
Test: Antifungal activity against Candida albicans CS35 assessed as diameter of zone inhibition at 5 mg/ml incubated for 24 hrs by agar plate diffusion method
Assay type: functional
Conditions: read-out: DIZ
In short: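 Cup diffusion using Sabouraud's medium for C. albicans. 100 μL compound in DMSO (5 mg/mL) per well, DMSO as negative control, fluconazole as reference. 37 °C, 24 h; inhibition zone diameter in mm.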

Row | Compound | zone of inhibition at 5000 µg/mL
21 | OC(Cn1cncn1)(Cn1cncn1)c1ccc(F)cc1F [FLUCONAZOLE] | 8 mm

Tested on: not listed separately
Test: Inhibition of quorum sensing in Chromobacterium violaceum ATCC 12472 assessed as inhibition zone at 5 mg/ml incubated for 48 hrs by well diffusion method
Assay type: functional
Conditions: read-out: IZ
In short: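 Chromobacterium violaceum ATCC 12472 grown in LB broth at 28 °C, 48 h. 50 μL inoculated into 5 ml soft LB agar and overlaid on LB agar plates. Wells received 100 μL compound in DMSO (5 mg/ml); DMSO as negative control. 28 °C, 48 h. Growth-inhibition radius r1 and pigment-plus-growth radius r2 measured; QS inhibition = r2 − r1 (mm).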

Row | Compound | zone of inhibition at 5000 µg/mL
22 | CCOC(=O)Cc1csc(N/N=C(\C)c2cc3ccccc3o2)n1 | 3 mm
23 | CN(C)/C=C/C(=O)c1cc2ccccc2o1 | 5 mm

Tested on: Staphylococcus aureus
Test: Antibacterial activity against Staphylococcus aureus ATCC 29213 assessed as reduction in bacterial growth incubated for 18 hrs by two-fold serial dilution method
Assay type: functional
Conditions: not given
In short: (§2)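 Broth microdilution per CLSI 2015. Selection: compounds active in agar diffusion. Twofold (1:1) dilutions in 0.1 ml MH broth; inoculum 5 × 10^6 CFU/ml diluted suspension. Ampicillin/clavulanic acid as positive control.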

Row | Compound | MIC
24 | O=CC(/N=N/c1ccc(Cl)cc1)=C(\O)c1cc2ccccc2o1 | 128 µg/mL (≈ 392 µM)
25 | CC1(C)S[C@@H]2[C@H](NC(=O)[C@H](N)c3ccccc3)C(=O)N2[C@H]1C(=O)O [AMPICILLIN] | 128 µg/mL (≈ 366 µM)

Tested on: Bacillus cereus
Test: Antibacterial activity against Bacillus cereus UW85 assessed as reduction in bacterial growth incubated for 18 hrs by two-fold serial dilution method
Assay type: functional
Conditions: not given
In short: as §2

Row | Compound | MIC
26 | O=CC(/N=N/c1ccc(Cl)cc1)=C(\O)c1cc2ccccc2o1 | 256 µg/mL (≈ 783 µM)
27 | CC1(C)S[C@@H]2[C@H](NC(=O)[C@H](N)c3ccccc3)C(=O)N2[C@H]1C(=O)O [AMPICILLIN] | 128 µg/mL (≈ 366 µM)

Tested on: Pseudomonas aeruginosa
Test: Antibacterial activity against Pseudomonas aeruginosa PAO1 assessed as reduction in bacterial growth incubated for 18 hrs by two-fold serial dilution method
Assay type: functional
Conditions: not given
In short: as §2

Row | Compound | MIC
28 | CC1(C)S[C@@H]2[C@H](NC(=O)[C@H](N)c3ccccc3)C(=O)N2[C@H]1C(=O)O [AMPICILLIN] | > 5000 µg/mL

Tested on: Candida albicans
Test: Antifungal activity against Candida albicans CS35 assessed as reduction in fungal growth incubated for 18 hrs by two-fold serial dilution method
Assay type: functional
Conditions: not given
In short: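 Broth microdilution per CLSI M27-A3/M38-A2. Selection: compounds active in agar diffusion. Twofold (1:1) dilutions in 0.1 ml yeast peptone dextrose medium; fluconazole as positive control.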

Row | Compound | MIC
29 | CN(C)/C=C/C(=O)c1cc2ccccc2o1 | 256 µg/mL (≈ 1190 µM)
30 | OC(Cn1cncn1)(Cn1cncn1)c1ccc(F)cc1F [FLUCONAZOLE] | 256 µg/mL (≈ 836 µM)

Tested on: not listed separately
Test: Safety index, ratio of IC50 for cytotoxicity against human WI-38 cells to IC50 for antiproliferative activity against human HepG2 cells
Assay type: toxicity, cell-based
Conditions: WI-38 cells versus HepG2 cells

Row | Compound | selectivity ratio
31 | CCOC(=O)Cc1csc(N/N=C(\C)c2cc3ccccc3o2)n1 | 4.75

Tested on: not listed separately
Test: Safety index, ratio of IC50 for cytotoxicity against human WI-38 cells to IC50 for antiproliferative activity against human MCF7 cells
Assay type: toxicity, cell-based
Conditions: WI-38 cells versus MCF7 cells

Row | Compound | selectivity ratio
32 | CCOC(=O)Cc1csc(N/N=C(\C)c2cc3ccccc3o2)n1 | 5.61

Tested on: not listed separately
Test: Safety index, ratio of IC50 for cytotoxicity against human WI-38 cells to IC50 for antiproliferative activity against human HeLa cells
Assay type: toxicity, cell-based
Conditions: WI-38 cells versus HeLa cells

Row | Compound | selectivity ratio
33 | CCOC(=O)Cc1csc(N/N=C(\C)c2cc3ccccc3o2)n1 | 3.97

Tested on: not listed separately
Test: Safety index, ratio of IC50 for cytotoxicity against human WI-38 cells to IC50 for antiproliferative activity against human PC-3 cells
Assay type: toxicity, cell-based
Conditions: WI-38 cells versus PC-3 cells

Row | Compound | selectivity ratio
34 | CCOC(=O)Cc1csc(N/N=C(\C)c2cc3ccccc3o2)n1 | 2.8
